The species named for one data set is Mus musculus. Briefly: Antiarrhythmic potency in female roswell park white mice using chloroform-induced ventricular fibrillation assay. The following applies: Heart. It counts as functional.
Data set [1] is described as follows: Ratio of lethal dose to that of effective dose in mice. It counts as ADME, organism-based. The following applies: mouse, in vivo.
The nature of data set [2]: Compound was evaluated for acute toxicity (24 h) in female roswell park white mice given intraperitoneally. It counts as organism-based. The following applies: mouse, in vivo, ip. The gist of the method:
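Female Roswell Park (ICR) mice, about 15–25 g, dosed intraperitoneally in groups of at least ten. At least three dose levels were spaced logarithmically at intervals of 0.1 or less. Deaths were scored at 24 h.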

Each structure is given as a SMILES string.

For the compound `Cc1ccc(C(=O)NC2CCCC3CN(C)CCC32)cc1` (stereo not given), in the data set filed under Mus musculus, it took a dose of 110 µmol/kg to reach the 50% effect level (ED50). The therapeutic index (LD50/ED50) in data set [1] came to 7.3. This compound also came in with an LD50 at 24 h in data set [2] of 803 µmol/kg.

`CN1CCC2C(CCCC2NC(=O)c2ccc(C(F)(F)F)cc2)C1` (stereo not given): the 50% effect level in the data set listed under Mus musculus (ED50) was put at a dose of 48 µmol/kg. Moreover, the therapeutic index (LD50/ED50) in data set [1] was found to be 13.6. The compound also had an LD50 at 24 h in data set [2] of 661 µmol/kg.

For the compound `COc1ccc(C(=O)NC2CCCC3CN(C)CCC32)cc1` (stereo not given), the ED50 in the data set filed under Mus musculus was 109 µmol/kg. Besides, the therapeutic index (LD50/ED50) in data set [1] amounted to 10.4. The LD50 at 24 h in data set [2] was 1140 µmol/kg.

`CN1CCC2C(CCCC2NC(=O)c2ccc(F)cc2)C1` (stereo not given): in the data set filed under Mus musculus, the 50% effect level (ED50) was put at a dose of 110 µmol/kg. Moreover, in data set [1], the therapeutic index (LD50/ED50) stood at 9. This compound showed an LD50 at 24 h in data set [2] of 992 µmol/kg.

With `CN1CCC2C(CCCC2NC(=O)c2ccc(Cl)cc2)C1` (stereo not given), the ED50 in the data set filed under Mus musculus came out at 49 µmol/kg. Besides, the therapeutic index (LD50/ED50) in data set [1] came out at 19. The LD50 at 24 h in data set [2] was 929 µmol/kg.

For the compound `CN1CCC2C(CCCC2NC(=O)c2ccc(Cl)c(Cl)c2)C1` (stereo not given), the ED50 in the data set listed under Mus musculus is 32 µmol/kg. For the same compound, the therapeutic index (LD50/ED50) in data set [1] was 19.6. This compound registered an LD50 at 24 h in data set [2] of 630 µmol/kg.

`CN1CCC2C(CCCC2NC(=O)c2cccc(Cl)c2)C1` (stereo not given) had an ED50 in the data set listed under Mus musculus of 73 µmol/kg. Moreover, the therapeutic index (LD50/ED50) in data set [1] worked out at 8.36. This compound came in with an LD50 at 24 h in data set [2] of 613 µmol/kg.

Turning to `CN1CCC2C(CCCC2NC(=O)c2ccccc2)C1` (stereo not given), in the data set filed under Mus musculus, the ED50 is 101 µmol/kg. Further, the therapeutic index (LD50/ED50) in data set [1] worked out at 8.58. The compound also yielded an LD50 at 24 h in data set [2] of 866 µmol/kg.

As to `CN1CCC2C(CCCC2NC(=O)c2ccc([N+](=O)[O-])cc2)C1` (stereo not given), in the data set listed under Mus musculus, the ED50 came out at 95 µmol/kg. In data set [1], the therapeutic index (LD50/ED50) was found to be 11.7. Besides, in data set [2], the LD50 at 24 h turned out to be 1100 µmol/kg.

Regarding `CN1CCC2C(CCCC2NC(=O)c2ccc(Cl)cc2Cl)C1` (stereo not given), the ED50 in the data set filed under Mus musculus is 88 µmol/kg. The therapeutic index (LD50/ED50) in data set [1] amounted to 7.1. The compound also registered an LD50 at 24 h in data set [2] of 624 µmol/kg.

`COc1cc(C(=O)NC2CCCC3CN(C)CCC32)cc(OC)c1OC` (stereo not given) registered an ED50 in the data set filed under Mus musculus of 25 µmol/kg. The therapeutic index (LD50/ED50) in data set [1] is 24. The LD50 at 24 h in data set [2] is 610 µmol/kg.

`C=C[C@H]1CN2CC[C@H]1C[C@@H]2[C@@H](O)c1ccnc2ccc(OC)cc12` [QUINIDINE]: the ED50 in the data set listed under Mus musculus was found to be 122 µmol/kg. The compound further registered a median lethal dose (LD50) at 24 h in data set [2] of 524 µmol/kg.

Source of the values: ChEMBL document CHEMBL1121392, “Synthesis and antiarrhythmic properties of some 5-benzamido-2-methyl-trans-decahydroisoquinolines” (J Med Chem, 1980).
